Data on 30 compounds can be found in PubChem BioAssay AID1665 (Sanford-Burnham Center for Chemical Genomics, 2009).

The whole screen tested about 190,000 compounds, of which about 590 (0.31%) were called active. This is one part of a sample in which actives are shown more often than they occur.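 Rule for the calls: active = nuclear translocation activity above 50% at 5 µM, with a well cell count of 50 or more; inconclusive = wells under 50 cells across six images, flagged as toxic; inactive = the rest.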

The assay in a line: modulators of beta-catenin nuclear translocation, primary screen, imaging, HeLa cells, immunofluorescence, high-content (AID 1665).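 For nuclear translocation activity: per-cell ratio of nuclear to cytoplasmic median beta-catenin stain intensity; plate controls were DMSO negative control for no effect and GSK-3 inhibitor IX positive control for full effect.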 Conditions: at 5 µM; cell count: measured here: cell count, cytotoxicity flag; nuclear translocation activity: stronger effect = higher value. The essentials:
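System: HeLa cells, endogenous beta-catenin; compound dosing: 5 µM primary single dose, 0.1% DMSO, 0.02–20 µM confirmation series; incubation: 24 h compound exposure at 37°C, 5% CO2; signal: beta-catenin immunofluorescence imaging with DAPI; evaluation: % activation, nuclear-to-cytoplasmic median beta-catenin signal ratio per cell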
For the compound `CC[C@]1(O)C[C@@H]2CN(CCc3c([nH]c4ccccc34)[C@@](C(=O)OC)(c3cc4c(cc3OC)N(C)[C@H]3[C@@](O)(C(=O)OC)[C@H](OC(C)=O)[C@]5(CC)C=CCN6CC[C@]43[C@@H]65)C2)C1`, the cell count was determined as 560 cells and the nuclear translocation activity is -2% (inactive).
For `O=C(O)C(NS(=O)(=O)c1cccc2nsnc12)c1ccccc1` (stereo not given), the cell count turned out to be 1330 cells and the nuclear translocation activity is -1% (inactive).
Turning to `CCCC(=O)n1nc(-c2ccccc2)nc1N`, the cell count came to 1050 cells and the nuclear translocation activity was 0% (inactive).
Regarding `CC(=O)NNC(=O)c1csc(Cc2c(Cl)sc3ccc(Cl)cc23)n1`, the cell count was 1250 cells and the nuclear translocation activity is -0.8% (inactive).
The like results for `COc1ccc(Nc2oc(-c3ccccc3Cl)nc2C#N)cc1` were, in that order, 210 cells and 156% (active).
As to `C=CCSC(CC)(CC)C(N)=O`, the cell count is 1320 cells and the nuclear translocation activity was 0.1% (inactive).
With `Cc1ccc(F)cc1NC(=O)N1CCCN(c2ccc(C(F)(F)F)cn2)CC1`, the cell count was determined as 1280 cells and the nuclear translocation activity is -1% (inactive).
Consider `CCOC(=O)Cc1cc(=O)[nH]c(/N=C(\N)Nc2ccc(OC)cc2)n1`, for which the cell count amounted to 1300 cells and the nuclear translocation activity was -0.7% (inactive).
As for `Cc1ccc(NC(=O)/C(=C\c2ccccc2)NC(=O)c2ccco2)cc1`, the cell count was 1370 cells and the nuclear translocation activity is 0.2% (inactive).
In the case of `CCCc1nnc(NC(=O)c2cc(OC)cc(OC)c2)s1`, the cell count was 878 cells and the nuclear translocation activity is -2.3% (inactive).
The like results for `C=CC1C(OC2OC(CO)C(O)C(O)C2O)OC=C(C(=O)OC)C1CC1CC(=O)CC(CC(=O)CCc2ccc(O)cc2)O1` (stereo not given) were, in that order, 387 cells and 79.8% (active).
For the compound `Cc1cc(=O)[nH]c2nnnn12`, the cell count was determined as 1080 cells and the nuclear translocation activity is -1.2% (inactive).
`O=C(NC(=O)N1CCSCC1)c1c(Cl)cccc1Cl`: the cell count amounted to 1280 cells and the nuclear translocation activity is 0.2% (inactive).
On the same counts, the results for `Nc1nnn(CC(=O)N/N=C/c2ccc(O)cc2)n1` are 1300 cells and -1.2% (inactive).
On the same counts, the results for `CSc1nc(N(C)NC(=O)c2cccc(C)c2)c2ccccc2n1` are 751 cells and 97.3% (active).
On the same counts, the results for `O=[N+]([O-])/C=C1\CCCCCN1` are 1320 cells and 0% (inactive).
`O=C(Nc1cccnc1Oc1ncnc2cc(Cl)ccc12)c1ccc(F)cc1`: the cell count came out at 1330 cells and the nuclear translocation activity was -0.5% (inactive).
Regarding `Cc1cc(=O)[nH]c(N/N=C/c2ccc3c(c2)OCCO3)n1`, the cell count was found to be 1320 cells and the nuclear translocation activity was -0.5% (inactive).
On the same counts, the results for `O=C(Nc1nnc(CCN2CCCCC2)s1)c1cccc(Cl)c1` are 1310 cells and 0.2% (inactive).
`CCOc1cccc(C(=O)Nc2cccnc2)c1`: the cell count came out at 1110 cells and the nuclear translocation activity is -2.1% (inactive).
With `CCc1nc2sc(C(=O)O)c(N)c2c2c1CCCC2`, the cell count stood at 1230 cells and the nuclear translocation activity is 2.4% (inactive).
As to `Oc1c(C=Nc2cccc3nsnc23)ccc2ccccc12`, the cell count came out at 317 cells and the nuclear translocation activity is 154% (active).
`Cc1c(C(=O)N(Cc2ccccc2)Cc2cccnc2)cnn1-c1ccc(F)cc1`: the cell count was found to be 1030 cells and the nuclear translocation activity is 0.4% (inactive).
On to `Cc1cc(Nc2ccc(Cl)cc2)nc(N2CCOCC2)n1`, for which the cell count stood at 1280 cells and the nuclear translocation activity was -0.7% (inactive).
As for `CC[C@]1(O)CC2CN(CCc3c([nH]c4ccccc34)[C@@](C(=O)OC)(c3cc4c(cc3OC)N(C=O)[C@H]3[C@@](O)(C(=O)OC)[C@H](OC(C)=O)[C@]5(CC)C=CCN6CC[C@]43[C@@H]65)C2)C1` (stereo not given in full), the cell count stood at 617 cells and the nuclear translocation activity is 62.5% (active).
Turning to `O=C(NCC1CCCO1)c1ccccc1-c1nc(-c2ccccc2Cl)no1` (stereo not given), the cell count came out at 1310 cells and the nuclear translocation activity was 0% (inactive).
The like results for `O=c1[nH]nc(SCCS(=O)(=O)c2ccc(F)cc2)n1-c1ccccc1C(F)(F)F` were, in that order, 1270 cells and 2.8% (inactive).
Take `CN(C)C(=O)c1coc2nc3ccccc3nc12`: the cell count worked out at 1300 cells and the nuclear translocation activity was -0.3% (inactive).
On to `COC(=O)c1ccc(S(=O)(=O)NCc2ccccc2)n1C`, for which the cell count turned out to be 1270 cells and the nuclear translocation activity is 0.3% (inactive).
For `COc1cc(/C=C(\C#N)c2nc3c(s2)CC(C)CC3)ccc1O` (stereo not given), the cell count stood at 1440 cells and the nuclear translocation activity is 2.5% (inactive).
